Measured values: ChEMBL document CHEMBL1154616, “Synthesis and antitumor activity studies of some new fused 1,2,4-triazole derivatives carrying 2,4-dichloro-5-fluorophenyl moiety” (Eur J Med Chem, 2009)

Key:
Assay type in all cases: functional
K562 = assay: Anticancer activity against human K562 cells after 48 hrs by sulforhodamine B assay; conditions: K562, 48 h
Outline: (§1)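 Full 60-cell-line panel, compounds tested over a five-log dose range. Cells are preincubated on microtiter plates, the agent is added, and cultures run 48 h. The end point is sulphorhodamine B protein staining. GI50 is taken as the concentration giving 50% growth inhibition relative to untreated control cells.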

SN12C = assay: Anticancer activity against human SN12C cells after 48 hrs by sulforhodamine B assay; outline: as §1
IGROV-1 = assay: Anticancer activity against human IGROV1 cells after 48 hrs by sulforhodamine B assay; conditions: IGROV-1, 48 h; outline: as §1
HOP-92 = assay: Anticancer activity against human HOP92 cells after 48 hrs by sulforhodamine B assay; conditions: HOP-92, 48 h; outline: as §1
OVCAR-3 = assay: Anticancer activity against human OVCAR-3 cells after 48 hrs by sulforhodamine B assay; conditions: OVCAR-3, 48 h; outline: as §1
HOP-62 = assay: Anticancer activity against human HOP62 cells after 48 hrs by sulforhodamine B assay; conditions: HOP-62, 48 h; outline: as §1
UO-31 = assay: Anticancer activity against human UO31 cells after 48 hrs by sulforhodamine B assay; conditions: UO-31, 48 h
Outline: (§2)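 Cells from the 60-line full panel are preincubated on microtiter plates, then treated across a five-log dose range for 48 h. Growth is read with the protein-binding dye sulforhodamine B. GI50 is the concentration giving 50% growth inhibition relative to untreated control cells.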

PC-3 = assay: Anticancer activity against human PC3 cells after 48 hrs by sulforhodamine B assay; conditions: PC-3, 48 h; outline: as §1
HT-29 = assay: Anticancer activity against human HT-29 cells after 48 hrs by sulforhodamine B assay; conditions: HT-29, 48 h; outline: as §1
HL-60(TB) = assay: Anticancer activity against human HL-60(TB) cells after 48 hrs by sulforhodamine B assay; conditions: HL-60, 48 h
Outline: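 Run within the full 60-cell-line panel across a five-log dose range. GI50 was taken as the concentration causing 50% growth inhibition relative to untreated control cells.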

MCF7 [1] = assay: Anticancer activity against human MCF7 cells after 48 hrs by sulforhodamine B assay; conditions: MCF7, 48 h; outline: as §1
SR = assay: Anticancer activity against human SR cells after 48 hrs by sulforhodamine B assay; outline: as §2
NCI-H322M = assay: Anticancer activity against human NCI-H322M cells after 48 hrs by sulforhodamine B assay; outline: as §1
SF-268 [2] = assay: Anticancer activity against human SF268 cells assessed as cell growth at 100 uM after 48 hrs by sulforhodamine B assay relative to control; conditions: SF-268, 48 h, read-out: Activity
Outline: (§3)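 Three-cell-line prescreen (NCI-H460 lung, MCF7 breast, SF 268 CNS), each preincubated on microtiter plates. The agent is added at a single concentration and cultures are incubated 48 h. Growth is read by sulphorhodamine B protein staining and reported as percent growth of treated versus untreated control cells; negative values indicate cell kill.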

SNB-19 = assay: Anticancer activity against human SNB19 cells after 48 hrs by sulforhodamine B assay; conditions: SNB-19, 48 h; outline: as §1
SF-539 = assay: Anticancer activity against human SF539 cells after 48 hrs by sulforhodamine B assay; conditions: SF-539, 48 h; outline: as §1
OVCAR-4 = assay: Anticancer activity against human OVCAR4 cells after 48 hrs by sulforhodamine B assay; conditions: OVCAR-4, 48 h; outline: as §1
CAKI-1 = assay: Anticancer activity against human Caki1 cells after 48 hrs by sulforhodamine B assay; conditions: CAKI-1, 48 h; outline: as §1
MOLT-4 = assay: Anticancer activity against human MOLT4 cells after 48 hrs by sulforhodamine B assay; conditions: MOLT-4, 48 h; outline: as §1
NCI-H460 [3] = assay: Anticancer activity against human NCI-H460 cells assessed as cell growth at 100 uM after 48 hrs by sulforhodamine B assay relative to control; conditions: NCI-H460, 48 h, read-out: Activity; outline: as §3
SK-OV-3 = assay: Anticancer activity against human SKOV3 cells after 48 hrs by sulforhodamine B assay; conditions: SK-OV-3, 48 h; outline: as §1
HCC 2998 = assay: Anticancer activity against human HCC2998 cells after 48 hrs by sulforhodamine B assay; conditions: HCC 2998, 48 h; outline: as §1
Malme-3M = assay: Anticancer activity against human MALME-3M cells after 48 hrs by sulforhodamine B assay; outline: as §1
COLO 205 = assay: Anticancer activity against human COLO205 cells after 48 hrs by sulforhodamine B assay; conditions: COLO 205, 48 h; outline: as §1
NCI/ADR-RES = assay: Anticancer activity against human NCI/ADR-RES cells after 48 hrs by sulforhodamine B assay; outline: as §1
A549 = assay: Anticancer activity against human A549 cells after 48 hrs by sulforhodamine B assay; conditions: A549, 48 h; outline: as §1
TK-10 = assay: Anticancer activity against human TK10 cells after 48 hrs by sulforhodamine B assay; conditions: TK-10, 48 h; outline: as §2
NCI-H226 = assay: Anticancer activity against human NCI-H226 cells after 48 hrs by sulforhodamine B assay; conditions: NCI-H226, 48 h; outline: as §1
HCT-15 = assay: Anticancer activity against human HCT15 cells after 48 hrs by sulforhodamine B assay; conditions: HCT-15, 48 h; outline: as §1
UACC-62 = assay: Anticancer activity against human UACC62 cells after 48 hrs by sulforhodamine B assay; conditions: UACC-62, 48 h; outline: as §2
UACC-257 = assay: Anticancer activity against human UACC257 cells after 48 hrs by sulforhodamine B assay; conditions: UACC-257, 48 h; outline: as §2
LOX IMVI = assay: Anticancer activity against human LOXIMVI cells after 48 hrs by sulforhodamine B assay; outline: as §1
SF-268 [4] = assay: Anticancer activity against human SF268 cells after 48 hrs by sulforhodamine B assay; conditions: SF-268, 48 h; outline: as §1
MCF7 [5] = assay: Anticancer activity against human MCF7 cells assessed as cell growth at 100 uM after 48 hrs by sulforhodamine B assay relative to control; conditions: MCF7, 48 h, read-out: Activity; outline: as §3
T47D = assay: Anticancer activity against human T47D cells after 48 hrs by sulforhodamine B assay; outline: as §2
OVCAR-8 = assay: Anticancer activity against human OVCAR8 cells after 48 hrs by sulforhodamine B assay; conditions: OVCAR-8, 48 h; outline: as §1
DU-145 = assay: Anticancer activity against human DU145 cells after 48 hrs by sulforhodamine B assay; conditions: DU-145, 48 h; outline: as §1
NCI-H460 [6] = assay: Anticancer activity against human NCI-H460 cells after 48 hrs by sulforhodamine B assay; conditions: NCI-H460, 48 h; outline: as §1
MDA-MB-435 = assay: Anticancer activity against human MDA-MB-435 cells after 48 hrs by sulforhodamine B assay; conditions: MDA-MB-435, 48 h; outline: as §1
U-251 = assay: Anticancer activity against human U251 cells after 48 hrs by sulforhodamine B assay; conditions: U-251, 48 h; outline: as §2
EKVX = assay: Anticancer activity against human EKVX cells after 48 hrs by sulforhodamine B assay; outline: as §1
[7] = Anticancer activity against human Hs 578T cells after 48 hrs by sulforhodamine B assay; outline: as §1
[8] = Anticancer activity against human […] cells after 48 hrs by sulforhodamine B assay; outline: as §1
SNB-75 = assay: Anticancer activity against human SNB75 cells after 48 hrs by sulforhodamine B assay; conditions: SNB-75, 48 h; outline: as §2

Fc1cc(-c2nnc3n2N=C(c2ccc(Cl)cc2Cl)CS3)c(Cl)cc1Cl
GI50 (K562): 47.5 µM | GI50 (SN12C): 56.4 µM | GI50 (IGROV-1): 50.4 µM | GI50 (HOP-92): 54.2 µM | GI50 (OVCAR-3): 22.8 µM | GI50 (HOP-62): 44.2 µM | GI50 (UO-31): 60.2 µM | GI50 (PC-3): 39.2 µM | GI50 (HT-29): 40.5 µM | GI50 (HL-60(TB)): > 100 µM | GI50 (MCF7 [1]): 31.3 µM | GI50 (SR): > 100 µM | GI50 (NCI-H322M): 76.4 µM | growth at 100 µM (SF-268 [2]): 76% | GI50 (SNB-19): 25.4 µM | GI50 (SF-539): 39.2 µM | GI50 (OVCAR-4): > 100 µM | GI50 (CAKI-1): 35.9 µM | GI50 (MOLT-4): 75.1 µM | growth at 100 µM (NCI-H460 [3]): 32% | GI50 (SK-OV-3): 48 µM | GI50 (HCC 2998): 35 µM | GI50 (Malme-3M): 26.6 µM | GI50 (COLO 205): 32.9 µM | GI50 (NCI/ADR-RES): 30.8 µM | GI50 (A549): 58 µM | GI50 (TK-10): 77.3 µM | GI50 (NCI-H226): 36.5 µM | GI50 (HCT-15): 38.3 µM | GI50 (UACC-62): 24.9 µM | GI50 (UACC-257): 86 µM | GI50 (LOX IMVI): 34.3 µM | GI50 (SF-268 [4]): 36.6 µM | growth at 100 µM (MCF7 [5]): 69% | GI50 (T47D): 17.7 µM | GI50 (OVCAR-8): 57.3 µM | GI50 (DU-145): 49.5 µM | GI50 (NCI-H460 [6]): 37.3 µM | GI50 (MDA-MB-435): 24.4 µM | GI50 (U-251): 56.2 µM | GI50 (EKVX): 58.5 µM | GI50 [7]: 33.6 µM | GI50 [8]: 25.3 µM | GI50 (SNB-75): > 100 µM
